We go through 48 sequences from the EternaBench riboswitch data.

In the series the test system is MS2 coat protein. Description: apparent Kd, MS2 coat protein; higher = weaker binding; RNA-MaP array; FMN 200 µM where present. Summed up: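 The titrant was SNAP-549-labelled MS2 coat protein, run from 0.7 or 1.5 nM in doubling steps to 3 µM. It was applied to designs transcribed by stalled E. coli RNA polymerase on Illumina sequencing-chip clusters, without ligand first and then with constant ligand, in 100 mM Tris-HCl pH 7.5, 80 mM KCl, 4 mM MgCl2, BSA, DTT, yeast tRNA and Tween-20. The apparent Kd is the median of filtered per-cluster binding-curve fits, with green signal normalised to red-channel RNA signal and control-cluster median Fmax.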

The mark [1] stands for this setting: designed as: ON switch for flavin mononucleotide, no ligand.
The mark [2] stands for this setting: ligand present: flavin mononucleotide, designed as: ON switch for flavin mononucleotide.
Setting [3] is: designed as: OFF switch for flavin mononucleotide, no ligand.
Where [4] appears, read: ligand present: flavin mononucleotide, designed as: OFF switch for flavin mononucleotide.

Take “AAUAAACACACAGGAUAUAGCAUCGUCGUUAUGAACUUAAUGACGACGAUGCUAGAAGGGUGAACACAUGAGGAUCACCCAUGU”: the “apparent Kd” value is, setting by setting: under setting [1], 211 nM; under setting [2], 35.6 nM.

In the case of “GGGCUCGGUGUGAGGAUAUGCUCGGGUAAAUCUGGGUAGAAGGCACAUGAGGAUCACCCAUGUAAGCUGGGUCU”, the “apparent Kd” value is, setting by setting: under setting [3], 33.9 nM; under setting [4], 33.9 nM.

Regarding “UACGUUAUACGCAACAUGAGGAUCACCCAUGUUAGCCGAUCACAGGAUAUGUUGGAGCCGGUCGGACAGAAGGGUGAGUUUGCU”, the “apparent Kd” value was 47.9 nM under setting [1] and 43.3 nM under setting [2].

As for “GGUGCACGCACAGGAUAUCCGGCGGCGCUCGUCGGAGAAGGGUGACAUGAGGAUCACCCAUGUACGUGCAACUCAGUUUGAGUG”, the “apparent Kd” value by setting is: under setting [1], 42.5 nM; under setting [2], 33.9 nM.

“UCCUCACAUGAGGAUCACCCAUGUCAGGAUAUACCCAAAGCUGCGAAAAUAUCCAGCUGUAGAAGGGACAGGCU”: the “apparent Kd” value under setting [3] was 18.3 nM and the “apparent Kd” value under setting [4] is 20.1 nM.

“CGGCGCUGUCGAGAGGAUAUGCGGUGAUGGACAUGAGGAUCACCCAUGUUAGCGAUAGCAUUACGGUAGAAGGCUCUAUAGUUGC”: the “apparent Kd” value is, setting by setting: under setting [1], 362 nM; under setting [2], 93.2 nM.

For the sequence “GUAUGAGCGAUAGGAUAUACUGGGAUUGAAUGGGUAGAAGGAUUUCUUGUGGGAAAGACAUGAGGAUCACCCAUGUCGCGGACC”, the “apparent Kd” value reads like this: under setting [1], 255 nM; under setting [2], 165 nM.

As for “CCGGUGUCAGGAUAUACGCCAACCACUGAAAAGGUAUGGGCGUAGAAGGGACAUGAGGAUCACCCAUGUCAGUC”, the “apparent Kd” value reads like this: under setting [3], 22.8 nM; under setting [4], 36.3 nM.

For “GCCAAUGUGGAGGAUAUCGACUUCGAAAGAAGUCGAGAAGGCCACACAUGAGGAUCACCCAUGUGAUGCCUGGC”, the “apparent Kd” value came out at 199 nM under setting [3] and 231 nM under setting [4].

In the case of “CUGUUAUAGGUCCAGAAUUACAACAUGAGGAUCACCCAUGUGCAGGAUAUCGGGUUGAUAGGCGCCGAGAAGGGCAUAGUCACG”, the “apparent Kd” value runs as follows: under setting [3], 64.5 nM; under setting [4], 106 nM.

Consider “AUCGAACAUGAGGAUCACCCAUGUCAGUCGAACCAAGGAUAUGGGCAGGGUUCUCUUGCACCAGAAGGUGGCUAAA”, for which the “apparent Kd” value was found to be 56.9 nM under setting [1] and 95.7 nM under setting [2].

Turning to “CUUCGACAUGAGGAUCACCCAUGUCAGGAUAUUGUGUAUCGGGUUUUUUACGGUAAGGCAAGAAGGGAUGUGUG”, the “apparent Kd” value runs as follows: under setting [3], 33 nM; under setting [4], 30.2 nM.

Consider “AGGGAGUUAGGAUAUGCUGCUCGUCACUUGCGUGAUGAGUAGCAGAAGGGACAUGAGGAUCACCCAUGUAAAGA”, for which the “apparent Kd” value is, setting by setting: under setting [3], 42.1 nM; under setting [4], 24.7 nM.

As to “UUACAGCACGGGUAGGAUAUGUAGGGUGGUACAUGAGGAUCACCCAUGUAUCCACCCUUCGAACGGCAGAAGGGCCUGUCACUGC”, the “apparent Kd” value turned out to be 16.7 nM under setting [1] and 17 nM under setting [2].

As to “CUUCGACAUGAGGAUCACCCAUGUCAGGAUAUUGUGUAUCUGGUUUUUUACAGAUAGACAAGAAGGGAUGUGUU”, the “apparent Kd” value under setting [3] turned out to be 27.1 nM and the “apparent Kd” value under setting [4] was found to be 23.4 nM.

“CGAAAAUUUCAGAAGGACCGAUUCCACAUGAGGAUCACCCAUGUCGAUGGUAGGAUAUGGAGUUGUGGACAGGGCGGAUGUACC”: the “apparent Kd” value was 72.1 nM under setting [1] and 8.92 nM under setting [2].

Take “UCAUUAUAAAUCCAUCAUAACUACAUGAGGAUCACCCAUGUGCAGGAUAUCGAUGGUUUAACUAUCGAGAAGGGCAUUUACAGA”: the “apparent Kd” value by setting is: under setting [3], 47.8 nM; under setting [4], 146 nM.

Turning to “AAAUUGUGAGGAUAUCAGGUGUGCUAGCGUACUGGUACAUCUGAGAAGGCACAUGAGGAUCACCCAUGUUUCUU”, the “apparent Kd” value is, setting by setting: under setting [3], 16.1 nM; under setting [4], 44.2 nM.

For “UUUUAACAUGAGGAUCACCCAUGUGAGGAUAUCGAAAUUUAUAUUAAUAUUUAUAUUACGAGAAGGCACAUUUU”, the “apparent Kd” value came out at 81.6 nM under setting [3] and 82.4 nM under setting [4].

Take “CCGGAAACGGGUAGCCUGACAUGAGGAUCACCCAUGUGAACCGAGGAUAUGGAUCCUAAUUGGAUCCAGAAGGUGGAAGGCUAC”: the “apparent Kd” value is 381 nM under setting [1] and 167 nM under setting [2].

Take “UGAUCUUGUGUUAGGAUAUGCUGGUUUUUUUUUCAGCAGAAGGGACAUGAGGAUCACCCAUGUUCUCUCUUUUU”: the “apparent Kd” value was 12.8 nM under setting [3] and 17.3 nM under setting [4].

As for “GCAUGCUAUGUCAGGAUAUACCUGUGGAUACAUAGGUAGAAGGGACAUGAGGAUCACCCAUGUCCUAAUCAUGC”, the “apparent Kd” value was determined as 12.8 nM under setting [3] and 14.9 nM under setting [4].

For “CUUUUGUGAGGAUAUUAGUAGUAAAAAAAUAAAAUUACUACUGAGAAGGCACAUGAGGAUCACCCAUGUUUCUC”, the “apparent Kd” value by setting is: under setting [3], 28.2 nM; under setting [4], 115 nM.

With “UUAUUUAUGCAAGGAUAUCAAUUAUAUUGACGUCCUACAUGAGGAUCACCCAUGUUUAGUUUUUUUGAGAAGGUGCAUUGUCUG”, the “apparent Kd” value came to 64.8 nM under setting [1] and 59.7 nM under setting [2].

“UUUGUAAUGUCAGGAUAUAUAAUAAGUCAUACAGUAGAAGGGAUAAUAAUACUCAUGUACAUGAGGAUCACCCAUGUUAAAUAU”: the “apparent Kd” value was determined as 98.8 nM under setting [1] and 52.4 nM under setting [2].

With “AAGUUUUUACAAGGAUAUCAAUUGUUUCUAAAUUCAACAUGAGGAUCACCCAUGUAACAAUGGAGUGAGAAGGUGUGUUGGCAA”, the “apparent Kd” value by setting is: under setting [1], 86.8 nM; under setting [2], 141 nM.

On to “GUACGUGGACAGAAGGUGACAUGAGGAUCACCCAUGUUAGUUGAGGUACCAGCGAUCUGCGUGAUUGAGGAUAUGUCUGCGGGC”, for which the “apparent Kd” value is, setting by setting: under setting [3], 11.9 nM; under setting [4], 13.8 nM.

With “ACGCACGGAGGAUAUACAUGAGGAUCACCCAUGUCGGUGUAUUUUCGGCCAAAAUUUUGUAGAAGGCUGUCGUG”, the “apparent Kd” value runs as follows: under setting [3], 222 nM; under setting [4], 526 nM.

In the case of “ACAUGAGGAUCACCCAUGUUAUCAGGGACUUCAAUUAUUUCUAGAAGGCUGUUUACUUGUUAGUCAGAGGAUAUAGAAUUAAAU”, the “apparent Kd” value under setting [3] was 14.5 nM and the “apparent Kd” value under setting [4] is 15.9 nM.

For the sequence “UUUUUAUUUGUAGGAUAUGGAGACAUGAGGAUCACCCAUGUAUGAUAAGAUAAAUUAUGAUGUGGCCAGAAGGAUAUUAUUUUU”, the “apparent Kd” value was determined as 87.1 nM under setting [1] and 119 nM under setting [2].

In the case of “UCGGGCGUAGGAUAUGCUAUCACGGACAUGAGGAUCACCCAUGUCAGAUGUCCGGGCGAGGCAGAAGGGCGGUUUU”, the “apparent Kd” value is, setting by setting: under setting [3], 74.1 nM; under setting [4], 120 nM.

For the sequence “AUAAUGUAAGGAUAUAUGAAUCACGGUGAUACACCGUGAAGAUAGAAGGUACAUGAGGAUCACCCAUGUAGGGC”, the “apparent Kd” value runs as follows: under setting [3], 50.5 nM; under setting [4], 220 nM.

“CUGUGUUGCGGGCAGGAUAUGUAUUGGAAUACAUGAGGAUCACCCAUGUGCGGGUGUUUCACCCGACAGAAGGGCCAAUCGCGAC”: the “apparent Kd” value reads like this: under setting [1], 363 nM; under setting [2], 34.9 nM.

With “GCGUUGAACGAGAAGGCCAAUACAUGAGGAUCACCCAUGUAGUGAAGUAUUGGAGGAUAUCGAUCGGCGUCUCAUGAGCAACGC”, the “apparent Kd” value amounted to 7.49 nM under setting [3] and 19.6 nM under setting [4].

Turning to “CUCCAUUCUGGAGGAUAUCAUAGUCGUUGACUAUGAGAAGGUUAGCUAUCUUACAUGAGGAUCACCCAUGUGAUCUACAUGGAG”, the “apparent Kd” value turned out to be 40.5 nM under setting [1] and 10.8 nM under setting [2].

Consider “AACAGUAGAGGAUAUACAUGAGGAUCACCCAUGUGAGAAUUAAGUGGCGUACCACUAAGUAGAAGGCUACUGGA”, for which the “apparent Kd” value is, setting by setting: under setting [3], 96.9 nM; under setting [4], 235 nM.

Consider “GCUAGGAAUGUCAGGAUAUGCAGAACCUUGGUUCUGCAGAAGGGACAUGAGGAUCACCCAUGUGCUAACCUAGC”, for which the “apparent Kd” value under setting [3] amounted to 29.6 nM and the “apparent Kd” value under setting [4] was found to be 113 nM.

Take “UUUGCAUUCCGAGGAUAUUCAUUUAAUGACUUCACAUGAGGAUCACCCAUGUGGCGCUUGCGCCGGGAGAAGGCGGUUUGCUUU”: the “apparent Kd” value is, setting by setting: under setting [1], 25.6 nM; under setting [2], 24.1 nM.

Regarding “GUCAUCUCAUGAGGAUAUGCUCGGGUUUCCCGAGCAGAAGGCAUGUCAUAAGACAUGAGGAUCACCCAUGUAUUUAAGAUUGUA”, the “apparent Kd” value amounted to 49.6 nM under setting [1] and 8.92 nM under setting [2].

“CACCCACAUGAGGAUCACCCAUGUGAGGAUAUGAUACUAUGUACUUCGGUACAUAGUAUCAGAAGGCACAGGUG”: the “apparent Kd” value is 32 nM under setting [3] and 106 nM under setting [4].

Consider “AGAUCACAUGAGGAUCACCCAUGUGAGGAUAUGAUACUAUGUACUUCGGUACAUAGUAUCAGAAGGCAUGUGGA”, for which the “apparent Kd” value by setting is: under setting [3], 56.7 nM; under setting [4], 109 nM.

In the case of “GUAUUUUGAGGAUAUACUAUUAACCACAUGAGGAUCACCCAUGUUCUAUCAUGAAUUUAUGUAGAAGGCAGAAUGC”, the “apparent Kd” value runs as follows: under setting [3], 71.8 nM; under setting [4], 128 nM.

For the sequence “AAUUUUUAACAGAAGGCGUUUAUAGUUAAGUUACGAGGAUAUGUUUUACAUGAGGAUCACCCAUGUUACUAGGGUAGUAUAUAU”, the “apparent Kd” value under setting [1] was found to be 42.4 nM and the “apparent Kd” value under setting [2] came out at 30.8 nM.

For the sequence “GUGCCUUGGGAGAAGGAUAAUAAUAAAUAAAUAAUAGGAUAUUCAUACCGGAAACGGACAUGAGGAUCACCCAUGUGGCACAAA”, the “apparent Kd” value amounted to 413 nM under setting [1] and 125 nM under setting [2].

For the sequence “AAAACAUGAGGAUCACCCAUGUUUAGAUCGGUCGAUAGAAGUGAGGAUAUACUAAGUUAAGGCUGGUAGAAGGCACUGGGUACA”, the “apparent Kd” value stood at 26.9 nM under setting [1] and 27.5 nM under setting [2].

Regarding “GACUGCCGAGGAUAUACAUGAGGAUCACCCAUGUGCUUCAGUAUCGAAAGAUGCAUGGGUAGAAGGCGGUAGUC”, the “apparent Kd” value runs as follows: under setting [3], 391 nM; under setting [4], 284 nM.

In the case of “UAGGUUUGUAGUUACAUCCCUACACAGGAUAUGGGUAGUUACAUGAGGAUCACCCAUGUUCGAACUCAGAAGGGUGGAUCGUUA”, the “apparent Kd” value amounted to 170 nM under setting [1] and 13.8 nM under setting [2].

Take “UUGCAGUCGUCAGGAUAUAGUAUUACGGCCAUUUAUUUUUUCAUACAUGAGGAUCACCCAUGUCGCUAGAAGGGAUUAUCGAUU”: the “apparent Kd” value reads like this: under setting [3], 49.1 nM; under setting [4], 45.4 nM.
